Results pooled from the literature.
Target: Tyrosine-protein kinase ABL2 (ABL2, Homo sapiens, UniProt P42684)

CNC(=O)Nc1ccc2c(c1)[C@@]1(CC2)OC(=O)N(CC(=O)N(Cc2ccc(F)cc2)[C@@H](C)C(F)(F)F)C1=O  remaining binding (cell-free assay, competition with immobilised ligand; 1 µM): 84%
c1cnn2ncc(-c3ccnc(N4CCC45COC5)n3)c2c1  remaining binding (binding; 1 µM): 87%
O=C(Nc1cccnn1)N1CC(C/C=C/c2cncc(Oc3ccc(C(F)(F)F)cn3)n2)C1  remaining binding (cell-free assay, competition with immobilised ligand; 1 µM): 100%
CNC(=O)c1cc(Oc2ccc(NC(=O)Nc3ccc(Cl)c(C(F)(F)F)c3)cc2)ccn1  remaining binding (cell-free assay, competition with immobilised ligand; 0.1 µM): 97%
O=C(c1ccc(Nc2ncc(Cl)c(-c3ccc(Cl)s3)n2)cc1)N1CCC(N2CCCC2)CC1  remaining binding (binding, competition with immobilised ligand; 1 µM): 56%
Nc1ncc2c(n1)-c1c([nH]c3ccc(C#CC4CC4)cc13)CCCC2  remaining binding (binding, competition with immobilised ligand; 1 µM): 86%
CN1CC[C@H](c2c(O)cc(O)c3c(=O)cc(-c4ccccc4Cl)oc23)[C@H](O)C1  remaining binding (cell-free assay, competition with immobilised ligand; 0.1 µM): 100%
Cn1nc(C(F)(F)F)cc1-c1cnc(N2CCc3cc(S(=O)(=O)Nc4c(F)cc(Cl)cc4F)cc(N4CCCC4=O)c32)nc1  remaining binding (cell-free assay, competition with immobilised ligand; 1 µM): 100%
C[C@@H]1CCN(c2nccc(-c3cnn4ncccc34)n2)C1  remaining binding (binding; 1 µM): 76%
COc1cnc(Nc2cccc(S(N)(=O)=O)c2)nc1N1CCN(c2ccccc2)C(=O)C1  remaining binding (binding, competition with immobilised ligand; 1 µM): 100%
O=C(NCC1CCOCC1)c1n[nH]cc1NC(=O)c1c(F)cccc1F  remaining binding (binding, competition with immobilised ligand; 1 µM): 100%
CO[C@@H](C)c1c(Nc2ccc([C@H](N(C)C(=O)C3CCS(=O)(=O)CC3)C(F)(F)F)cc2)cnc2cc(Cl)nn12  remaining binding (cell-free assay, competition with immobilised ligand; 1 µM): 85%
Cc1c(-c2ccccc2)oc2c(C(=O)OCCN3CCCCC3)cccc2c1=O  remaining binding (cell-free assay, competition with immobilised ligand; 10 µM): 94%
COc1cnc(Nc2cccc(S(N)(=O)=O)c2)nc1N1CCN(c2ccccc2)CC1  remaining binding (binding, competition with immobilised ligand; 1 µM): 98%
C[C@@H](c1cccc(C#N)c1)n1cc(Cl)cc(C(N)=O)c1=N  remaining binding (cell-free assay, competition with immobilised ligand; 1 µM): 84%
COc1ccnn2ncc(-c3ccnc(N(C)C)n3)c12  remaining binding (binding; 1 µM): 86%
O=C(NCc1ncc(C(F)(F)F)cc1Cl)c1ccc2c(c1)C1(CCS(=O)(=O)CC1)[C@@H](C1CC1)N2S(=O)(=O)c1ccc(F)cc1  remaining binding (cell-free assay, competition with immobilised ligand; 1 µM): 100%
COc1cc2ncnc(Nc3ccc(F)c(Cl)c3)c2cc1OCCCN1CCOCC1  remaining binding (cell-free assay, competition with immobilised ligand; 10 µM): 83%
FC(F)(F)Oc1cccc(-c2cnc3ccc(-c4ccncc4)nn23)c1  remaining binding (cell-free assay, competition with immobilised ligand; 5 µM): 76%
CN(C)c1ncc(F)c(-c2cnn3ncccc23)n1  remaining binding (binding; 1 µM): 100%
N#Cc1ccc(Nc2ccc3[nH]c(=O)[nH]c3c2)c(Cl)c1  remaining binding (cell-free assay, competition with immobilised ligand; 1 µM): 93%
N[C@@H]1CCN(c2nccc(-c3cnn4ncccc34)n2)C1  remaining binding (binding; 1 µM): 96%
CCN(CC)CCNC(=O)c1c(C)[nH]c(/C=C2\C(=O)Nc3ccc(F)cc32)c1C  remaining binding (cell-free assay, competition with immobilised ligand; 10 µM): 51%
CC1CCCN1c1nccc(-c2cnn3ncccc23)n1 (stereo not drawn)  remaining binding (binding; 1 µM): 100%
CS(=O)(=O)CCNCc1ccc(-c2ccc3ncnc(Nc4ccc(OCc5cccc(F)c5)c(Cl)c4)c3c2)o1  remaining binding (cell-free assay, competition with immobilised ligand; 0.1 µM): 99%
O=C(NCCCN1CCOCC1)c1ccc(Nc2ncc(Cl)c(-c3ccc(Cl)s3)n2)cc1  remaining binding (binding, competition with immobilised ligand; 1 µM): 67%
CS(=O)(=O)c1cc(C2(NC(=O)c3cncc4c3cnn4-c3ccc(F)cc3)CC2)ccn1  remaining binding (cell-free assay, competition with immobilised ligand; 1 µM): 95%
C[C@@H](c1ccc(-n2cnc3c(N)ncnc32)cc1)N1CCc2nn(C)c(Cc3ccccc3)c2C1=O  remaining binding (binding, competition with immobilised ligand; 0.1 µM): 76%
CCN(CC)Cc1cc(Nc2ccnc3cc(Cl)ccc23)ccc1O  remaining binding (cell-free assay, competition with immobilised ligand; 10 µM): 100%
C=CC(=O)N1CCC(C(=O)NCC(=O)N2CCN(c3nc(-c4cnc(N)nc4C(F)F)nc(N4CCOCC4)n3)CC2)CC1  remaining binding (binding, competition with immobilised ligand; 1 µM): 91%
